Columns and labels:
[1] = Lipophilicity, log D of the compound by RP-HPLC analysis; type: physicochemical
HepG2 [2] = experiment: Induction of apoptosis in human HepG2 cells assessed as caspase 3/7 activity at 30 uM after 24 hrs by caspase Glo assay relative to staurosporine; type: cell-based; conditions: hepg2, 24 h
Procedure, shortened: (§1)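 HepG2 cells seeded 2 × 10^4/well, treated 1 day in DMEM with 0.5% FBS, 2 mM L-glutamine, 1 mM pyruvate. Caspase-Glo 3/7 luminescence; activity = (compound − 1% DMSO)/(30 μM staurosporine − 1% DMSO) ×100, n = 3.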

[3] = target: T1, Free fatty acid receptor 1 (Homo sapiens, UniProt O14842); experiment: Agonist activity at human GPR40 receptor expressed in CHO cells assessed as increase in intracellular calcium level for 90 secs by FLIPR assay in the presence of 0.1% BSA; type: functional, cell-based
T1 sequence (O14842 whole entry): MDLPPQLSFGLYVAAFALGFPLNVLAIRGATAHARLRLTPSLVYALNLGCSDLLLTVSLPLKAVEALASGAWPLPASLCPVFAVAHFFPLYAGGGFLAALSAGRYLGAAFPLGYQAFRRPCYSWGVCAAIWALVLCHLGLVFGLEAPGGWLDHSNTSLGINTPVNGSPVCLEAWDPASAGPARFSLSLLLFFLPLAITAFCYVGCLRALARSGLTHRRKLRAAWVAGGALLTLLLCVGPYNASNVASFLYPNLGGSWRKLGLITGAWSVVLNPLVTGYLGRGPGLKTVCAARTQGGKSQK
Procedure, shortened: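 CHO dhfr cells stably expressing human GPR40 plated overnight, loaded 60 min at 37 °C with Fluo 4 AM (2.5 μg/mL), 2.5 mmol/L probenecid, 0.1% fatty acid-free BSA. Ca2+ rise after compound addition read 90 s; response scaled between vehicle (0%) and 10 μM γ-linolenic acid (100%).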

[4] = Cytotoxicity against human HepG2 cells assessed as intracellular ATP level at 30 uM after 24 hrs by ATPlite assay relative to control; type: cell-based; conditions: read-out: Activity
Procedure, shortened: (§2)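 HepG2 cells seeded 2 × 10^4/well, treated 1 day in DMEM with 0.5% FBS, 2 mM L-glutamine, 1 mM pyruvate. ATP measured by ATPlite luminescence; % of 1% DMSO control (RLU ratio ×100), n = 3.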

[5] = target: Free fatty acid receptor 1 (Rattus norvegicus, UniProt Q8K3T4); experiment: Displacement of 3-[4-({2',6'-dimethyl-6-[(4-[3H])phenylmethoxy]biphenyl-3-yl}methoxy)phenyl] propanoic acid from rat GPR40 receptor expressed in CHO cell membrane after 90 mins by liquid scintillation counting in the presence of 0.2% BSA; type: cell membranes
Chain of Free fatty acid receptor 1 (Rattus norvegicus, UniProt Q8K3T4) (Q8K3T4 whole entry): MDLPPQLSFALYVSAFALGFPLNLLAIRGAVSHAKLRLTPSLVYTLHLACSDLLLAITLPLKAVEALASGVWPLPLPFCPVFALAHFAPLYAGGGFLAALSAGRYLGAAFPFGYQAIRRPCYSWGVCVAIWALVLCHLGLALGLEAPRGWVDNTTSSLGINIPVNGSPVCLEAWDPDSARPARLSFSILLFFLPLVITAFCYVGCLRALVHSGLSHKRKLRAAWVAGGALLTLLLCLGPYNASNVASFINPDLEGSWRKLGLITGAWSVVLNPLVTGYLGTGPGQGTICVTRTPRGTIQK
Procedure, shortened: (§3)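 Membranes from CHO lines stably expressing human or rat GPR40, buffer 25 mmol/L Tris-HCl pH 7.5, 5 mmol/L EDTA, protease inhibitors, 0.05% CHAPS, 0.2% fatty-acid-free BSA. Tritiated ligand at 2 or 6 nmol/L with graded test compound, 90 min room temperature, GF/C filtration, scintillation counting. Nonspecific binding: 10 μmol/L unlabeled ligand. IC50 by nonlinear regression, Ki = IC50/(1+[L]/Kd).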

[6] = Cytotoxicity against human HepG2 cells assessed as intracellular ATP level at 10 uM after 24 hrs by ATPlite assay relative to control; type: cell-based; conditions: read-out: Activity; procedure, shortened: as §2
HepG2 [7] = experiment: Induction of apoptosis in human HepG2 cells assessed as caspase 3/7 activity at 10 uM after 24 hrs by caspase Glo assay relative to staurosporine; type: cell-based; conditions: hepg2, 24 h; procedure, shortened: as §1
[8] = Metabolic stability in human hepatic microsomes; type: ADME; conditions: liver microsomes, read-out: Stability
[9] = target: T1, Free fatty acid receptor 1; experiment: Displacement of 3-[4-({2',6'-dimethyl-6-[(4-[3H])phenylmethoxy]biphenyl-3-yl}methoxy)phenyl] propanoic acid from human GPR40 receptor expressed in CHO cell membrane after 90 mins by liquid scintillation counting in the presence of 0.2% BSA; type: cell membranes; procedure, shortened: as §3
[10] = Metabolic stability in rat hepatic microsomes; type: ADME; conditions: liver microsomes, read-out: Stability

| SMILES | logD [1] | Activity (HepG2 [2]) | EC50 [3] | viability at 24 h, 30 µM [4] | Ki [5] | viability at 24 h, 10 µM [6] | Activity (HepG2 [7]) | microsomal CLint [8] | Ki [9] | microsomal CLint [10] |
| --- | --- | --- | --- | --- | --- | --- | --- | --- | --- | --- |
| CCS(=O)(=O)CCOc1cc(C)c(-c2cccc(CNc3ccc(CCC(=O)O)c(F)c3)c2)c(C)c1 | 2.39 | -0.9% | 99 nM | 45.7% | 4.5 nM | 79.8% | -1% | 2 µL/min/mg | 20 nM | – |
| CCOCCOc1cc(C)c(-c2cccc(COc3ccc(CCC(=O)O)c(F)c3)c2)c(C)c1 | 4.14 | – | 4.5 nM | – | 4.5 nM | – | – | 8 µL/min/mg | 12 nM | – |
| Cc1cccc(C)c1-c1cccc(COc2ccc(CCC(=O)O)cc2)c1 | 4.04 | – | 22 nM | – | 27 nM | – | – | 28 µL/min/mg | 46 nM | 34 µL/min/mg |
| CCOCCOc1cc(C)c(-c2cccc(COc3ccc(CCC(=O)O)cc3)c2)c(C)c1 | 3.89 | – | 13 nM | – | 10 nM | – | – | – | 23 nM | – |
| Cc1cc(OC2CCOCC2)cc(C)c1-c1cccc(COc2ccc(CCC(=O)O)c(F)c2)c1 | 4.1 | 42.8% | 23 nM | 38.1% | 6.7 nM | 60.3% | 0.9% | – | 20 nM | – |
| Cc1cc(OC2CCS(=O)(=O)CC2)cc(C)c1-c1cccc(CNc2ccc(CCC(=O)O)c(F)c2)c1 | 2.44 | -0.7% | 23 nM | 60.7% | 5.1 nM | 78.8% | -0.5% | – | 18 nM | – |
| Cc1cccc(Oc2cc(C)c(-c3cccc(COc4ccc(CCC(=O)O)c(F)c4)c3)c(C)c2)n1.Cl | 4.23 | 41.1% | 31 nM | 47.5% | 6.7 nM | 56.7% | -0.4% | – | 12 nM | – |
| COc1ccc(COc2ccc(CCC(=O)O)cc2)cc1-c1c(C)cccc1C | 3.38 | – | 20 nM | – | 87 nM | – | – | – | 47 nM | – |
| CCOCCOc1cc(C)c(-c2cccc(CNc3ccc(CCC(=O)O)c(F)c3)c2)c(C)c1.Cl | 3.49 | 1.2% | 26 nM | 48.5% | 6.2 nM | 9.9% | 5.3% | – | 18 nM | – |
| COc1cc(COc2ccc(CCC(=O)O)c(F)c2)cc(-c2c(C)cccc2C)c1 | 4.16 | – | – | – | 120 nM | – | – | – | 99 nM | – |
| Cc1cccc(C)c1-c1cccc(COc2ccc(CCC(=O)O)c(F)c2)c1 | – | – | – | – | 36 nM | – | – | 69 µL/min/mg | – | 39 µL/min/mg |
| Cc1cccc(C)c1-c1cccc(COc2ccc(CCC(=O)O)cc2)c1C | 4.22 | – | 40 nM | – | 30 nM | – | – | – | 58 nM | – |
| Cc1cc(OCC2(O)CCS(=O)(=O)CC2)cc(C)c1-c1cccc(COc2ccc(CCC(=O)O)c(F)c2)c1 | 2.78 | 2.8% | 15 nM | 61.5% | 8.2 nM | 88.6% | -0.2% | – | 19 nM | – |
| Cc1cc(OCC2CC2)cc(C)c1-c1cccc(COc2ccc(CCC(=O)O)cc2)c1 | 4.61 | – | 15 nM | – | 5.6 nM | – | – | – | 16 nM | – |
| Cc1cc(OCc2ccccc2)cc(C)c1-c1cccc(COc2ccc(CCC(=O)O)cc2)c1 | 5.08 | – | 14 nM | – | 6.7 nM | – | – | – | 15 nM | – |
| COc1ccc(-c2c(C)cccc2C)cc1COc1ccc(CCC(=O)O)cc1 | 4.04 | – | – | – | 10000 nM | – | – | – | 520 nM | – |
| COc1cc(C)c(-c2cccc(COc3ccc(CCC(=O)O)cc3)c2)c(C)c1 | 3.83 | – | 12 nM | – | 6.2 nM | – | – | – | 25 nM | – |

— ChEMBL document CHEMBL2046346, “Discovery of phenylpropanoic acid derivatives containing polar functionalities as potent and orally bioavailable G protein-coupled receptor 40 agonists for the treatment of type 2 diabetes” (J Med Chem, 2012)
